Activity and IC50 data for nine compounds are collected here from ChEMBL document CHEMBL2040806, “Synthesis and biological evaluation of analogs of the marine alkaloids granulatimide and isogranulatimide” (Eur J Med Chem, 2012).

pIC50: −log10 of the molar value. Calls of active or inactive are those of the source. The calls are words filed in the database; no cut-off is given here. Bounds are passed on as bounds.

Broadly, the pIC50 is the IC50 on a negative log10 scale, so that one unit is a factor of ten. One may read the IC50 as the concentration that inhibits the measured activity by half.

In assay [1] the test system is A549. Put plainly: Cytostatic activity against human A549 cells after 72 hrs by quantitative videomicroscopic analysis. Type of assay: functional, cell-based.
A further assay concerns B16-F10. Put plainly: Cytotoxicity against mouse B16F10 cells after 72 hrs by MTT assay. The assay is classed as functional, cell-based. The following applies: B16-F10, 72 h. A general note: Tetrazolium dyes change colour on reduction, which living cells bring about.
Assay [2] can be described thus: Cytotoxicity against human Hs683 cells after 72 hrs by MTT assay. The assay is classed as functional, cell-based. The following applies: Hs 683, 72 h.
Assay [3] has as its system A549. The assay can be described thus: Cytotoxicity against human A549 cells after 72 hrs by MTT assay. The assay is classed as functional, cell-based. Particulars: A549, 72 h.
A further assay has as its system PC-3. Put plainly: Cytotoxicity against human PC3 cells after 72 hrs by MTT assay. Type of assay: functional, cell-based. The following applies: PC-3, 72 h.
A short description of assay [4]: Cytotoxicity against p53-mutant human U373 cells after 72 hrs by MTT assay. Type of assay: functional, cell-based, U-373MG ATCC. Particulars: U373 MG.
A further assay has as its system LoVo. Put plainly: Cytotoxicity against human LoVo cells after 72 hrs by MTT assay. The assay is classed as functional, cell-based.
In the next assay the test system is MCF7. Put plainly: Cytotoxicity against human MCF7 cells after 72 hrs by MTT assay. Particulars: MCF7, 72 h. Type of assay: functional, cell-based.
Assay [5] is described as follows: Cytotoxicity against human OE21 cells after 72 hrs by MTT assay. The assay is classed as functional, cell-based. The following applies: OE21, 72 h.
For assay [6], the target named is Dual specificity tyrosine-phosphorylation-regulated kinase 1A (Rattus norvegicus, UniProt Q63470). The assay can be described thus: Inhibition of GST-fused rat recombinant DYRK1A expressed in Escherichia coli using Woodtide as substrate and [gamma-33P] after 30 mins by scintillation counting.
Assay [7] addresses Dual specificity protein kinase CLK1 (Mus musculus, UniProt P22518). Put plainly: Inhibition of GST-fused mouse recombinant CLK1 expressed in Escherichia coli using RS peptide as substrate. Put shortly: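 Blanks subtracted, activity as % of uninhibited maximum, DMSO dilution controls, IC50 from dose-response curves.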
The subject of assay [8] is HCT-116. The assay can be described thus: Cell cycle arrest in p53 double-mutant human HCT116 cells assessed as mitotic index after 24 hrs by flow cytometric analysis. Type of assay: functional. The arrangement: concentration or dose not given beside the values. Put shortly: (§1)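 HCT116 p53-/- cells pretreated with etoposide for 1 h, then released into drug-free medium with or without inhibitor for 23 h; nocodazole added to trap cells exiting G2/M. Mitotic cells scored by phospho-histone H3 labeling and DNA content (propidium iodide) by flow cytometry.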
Background: Flow cytometry measures light scatter and fluorescence of single cells or particles in a stream.

Assay [9] in a line: Inhibition of porcine brain CK1delta/epsilon using CKS peptide as substrate. The arrangement: species or system Sus scrofa.
In assay [10] the target is Glycogen synthase kinase-3 (Sus scrofa, UniProt B2LUN4+I6LNT8). The assay can be described thus: Inhibition of porcine brain GSK3alpha/beta using GS1 as substrate.
In assay [11] the target is Cyclin-dependent kinase 5/CDK5 activator 1 (Homo sapiens, UniProt Q00535). The assay can be described thus: Inhibition of human recombinant CDK5/p25. Type of assay: protein-complex assay. Put shortly:
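Human recombinant CDK5/p25 assayed in triplicate in buffer C with 1 mg/ml histone H1 at 30 °C, 15 µM ATP final. Activity as % of uninhibited control after blank subtraction; IC50 from dose-response curves.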

The test system of assay [12] is HCT-116. Put plainly: Cell cycle arrest in p53 double-mutant human HCT116 cells assessed as mitotic index at 300 nM after 24 hrs by flow cytometric analysis. Type of assay: functional. In outline:
as §1

Sequence of Cyclin-dependent kinase 5/CDK5 activator 1 (Q00535 whole entry): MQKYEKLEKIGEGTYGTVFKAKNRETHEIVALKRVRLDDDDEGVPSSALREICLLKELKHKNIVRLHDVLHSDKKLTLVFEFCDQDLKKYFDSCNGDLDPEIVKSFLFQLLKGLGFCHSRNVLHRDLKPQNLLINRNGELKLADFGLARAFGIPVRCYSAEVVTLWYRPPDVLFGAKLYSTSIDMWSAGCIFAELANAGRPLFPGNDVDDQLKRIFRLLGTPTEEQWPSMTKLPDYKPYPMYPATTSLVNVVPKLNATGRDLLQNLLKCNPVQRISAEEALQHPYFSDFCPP
Sequence of Cyclin-dependent kinase 5/CDK5 activator 1 (Q15078 whole entry, further chain): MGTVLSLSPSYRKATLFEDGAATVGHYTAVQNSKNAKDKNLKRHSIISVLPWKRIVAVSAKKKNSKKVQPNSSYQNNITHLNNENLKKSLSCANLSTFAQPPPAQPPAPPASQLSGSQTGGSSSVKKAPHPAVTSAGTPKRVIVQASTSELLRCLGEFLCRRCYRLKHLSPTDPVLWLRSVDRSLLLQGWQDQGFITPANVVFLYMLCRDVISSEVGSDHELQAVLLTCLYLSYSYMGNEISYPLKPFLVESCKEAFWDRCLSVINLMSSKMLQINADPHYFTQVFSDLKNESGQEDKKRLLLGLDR
Sequence of Dual specificity protein kinase CLK1 (P22518 whole entry, the tested form may be a part): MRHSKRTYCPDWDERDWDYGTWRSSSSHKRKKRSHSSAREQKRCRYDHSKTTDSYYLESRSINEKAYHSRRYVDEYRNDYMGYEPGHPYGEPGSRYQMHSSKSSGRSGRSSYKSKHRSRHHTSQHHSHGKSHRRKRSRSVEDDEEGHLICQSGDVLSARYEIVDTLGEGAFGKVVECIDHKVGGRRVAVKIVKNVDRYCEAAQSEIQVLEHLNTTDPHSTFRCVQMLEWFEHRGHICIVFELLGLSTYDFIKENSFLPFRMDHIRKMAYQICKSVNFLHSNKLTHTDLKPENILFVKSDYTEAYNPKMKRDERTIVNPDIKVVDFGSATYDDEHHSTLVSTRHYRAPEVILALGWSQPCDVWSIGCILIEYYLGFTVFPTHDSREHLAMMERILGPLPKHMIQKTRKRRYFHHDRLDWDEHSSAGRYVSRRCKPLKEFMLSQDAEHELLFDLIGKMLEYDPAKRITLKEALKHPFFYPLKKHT

Turning to `O=C1CC(c2c(-c3ccc[nH]3)[nH]c3ccccc23)C(=O)N1` (centres undefined), the result with A549 [1] was Active. The negative-log IC50 (pIC50) in the assay with B16-F10 was 5.70; in [2], 4.60; in the assay with A549 [3] it was 5.10; with PC-3, 5.05; in assay [4], 5.40; in the assay on LoVo it was 5.10. Besides, the negative logarithm of the IC50 (pIC50) was 4.46 with MCF7 and 4.17 in [5].

In the case of `O=C1NC(=O)c2c1c1c3ccccc3[nH]c1n1nccc21`, the negative logarithm of the IC50 (pIC50) in [6] is 5.68; in assay [7], 6.52; in the assay with B16-F10, 4.60; in [2], 5.52; in the assay on A549 [3] it was 5.10; in the assay on PC-3, 4.66. The pIC50 in assay [4] is 6.70; in assay [9], 5.49; in the assay on LoVo, 6.40; in the assay with MCF7, 4.60; in assay [11] it was 5.40; in assay [5], 5.70. Besides, the Activity in the assay with HCT-116 [8] was 23.9%. The IC50 in assay [10] turned out to be 0.49 µM.

Take `O=C1NC(=O)c2c1c1c3cc(O)ccc3[nH]c1n1nccc21`: the negative logarithm of the IC50 (pIC50) in assay [6] was 6.74; in assay [7] it was 7.05; in the assay with B16-F10, 5.15; in assay [2], 4.64; in the assay on A549 [3] it was 4.82; with PC-3 it was 4.44. For the same compound, the negative logarithm of the IC50 (pIC50) in assay [4] is 5.10; in assay [9], 6.80; with LoVo, 5.15; in assay [11] it was 6.29. Moreover, the Activity with HCT-116 [8] was 3.9%. The same compound displayed an IC50 in assay [10] of 0.041 µM.

For `NC(=O)Nc1cc(-c2cccc(F)c2)sc1C(=O)N[C@H]1CCCNC1` [AZD-7762], the Activity in the assay on HCT-116 [12] was determined as 75%.

As for `COc1ccc2[nH]c(-c3ccc[nH]3)c(C3CC(=O)N(C)C3=O)c2c1` (centres undefined), the outcome in the assay on A549 [1] was Active. The pIC50 with B16-F10 was 5.22; in [2] it was 4.55; with A549 [3] it was 5.15; with PC-3, 4.43; in [4], 5.00; with LoVo, 4.60. Moreover, the pIC50 with MCF7 is 5.15; in assay [5] it was 4.38.

With `Cc1ccc2[nH]c3c4cn[nH]c4c4c(c3c2c1)C(=O)NC4=O`, the pIC50 is 5.85 in [6]; 6.89 in assay [7]; 5.70 in the assay with B16-F10; < 4.00 in [2]; < 4.00 in the assay with A549 [3]; < 4.00 with PC-3. Moreover, the negative logarithm of the IC50 (pIC50) in assay [4] is < 4.00; in assay [9], 6.64; with LoVo it was 5.30; in assay [11], 6.51. In addition, the Activity with HCT-116 [8] is 0%. The IC50 in assay [10] turned out to be 0.17 µM.

On to `COc1ccc2[nH]c3c(c4c(n5cccc35)C(=O)NC4=O)c2c1`, for which the pIC50 is < 5.00 in assay [6]; 5.00 in [7]; 4.66 in the assay on B16-F10; 4.24 in [2]; 4.59 in the assay with A549 [3]; 4.18 in the assay with PC-3. Further, the negative-log IC50 (pIC50) in assay [4] is 4.59; in [9], < 5.00; in the assay on LoVo it was 4.41; in the assay with MCF7 it was 4.46; in assay [11], < 5.00; in assay [5], 4.43. The IC50 in [10] stood at 1.7 µM.

Turning to `O=C1NC(=O)c2c1c1c3ccccc3[nH]c1c1cccn21`, the pIC50 is 5.89 in assay [6]; 6.28 in [7]; 4.72 in the assay on B16-F10; 4.28 in [2]; 4.74 in the assay with A549 [3]; 4.30 in the assay with PC-3. For the same compound, the pIC50 in [4] is 4.48; in [9], 5.00; in the assay with LoVo, 4.96; in the assay with MCF7 it was 4.31; in assay [11], 5.68; in [5], 4.12. In addition, the outcome in the assay with A549 [1] was Active. Besides, the Activity with HCT-116 [8] worked out at 9.6%. In assay [10], this compound gave a concentration for half-maximal inhibition (IC50) of 0.57 µM.

For the compound `Cc1ccc2[nH]c3c(c4c(c5ccnn53)C(=O)NC4=O)c2c1`, the negative logarithm of the IC50 (pIC50) in assay [6] is < 5.00; in assay [7], 5.46; in the assay on B16-F10, 4.43; in [2], 4.19; in the assay with A549 [3] it was 5.10; in the assay on PC-3, 4.12. Further, the pIC50 in assay [4] is 4.24; in assay [9] it was 5.15; in the assay with LoVo it was 5.40; in the assay on MCF7 it was 5.05; in [11], < 5.00; in assay [5] it was 5.30. Besides, the Activity in the assay with HCT-116 [8] is 13.9%. Besides, in assay [10], the 50% inhibitory concentration (IC50) came out at 0.045 µM.
